Assay results collected from several papers.
Organism: Mycolicibacterium smegmatis
Read-out: microbial growth

`C/C(=N\NC(=N)N)c1ccc(-c2ccc(/C(C)=N/Nc3ccccc3Cl)cc2)cc1.Cl` has an MIC of 213 µg/mL (MC2155).
For `C[C@@H](O)[C@H]1C(=O)N2C(C(=O)O)=C(SCCN=CN)C[C@H]12`, the MIC was 2.3 µg/mL (resazurin; MC^2155; 24 h).
`CCN[C@@H]1C[C@H](N)[C@@H](O[C@H]2OC(CN)=CC[C@H]2N)[C@H](O)[C@H]1O[C@H]1OC[C@](C)(O)[C@H](NC)[C@H]1O` gave an MIC of 2 µg/mL (broth dilution; 72 h).
`C[C@H]1c2cccc(O)c2C(=O)C2=C(O)[C@]3(O)C(=O)C(C(N)=O)=C(O)[C@@H](N(C)C)[C@@H]3[C@@H](O)[C@@H]21` has an MIC of 0.11 µg/mL (resazurin; MC^2155; 24 h).
`Cc1ccc(Nc2nc(-c3cc(C(=O)Nc4ccccn4)no3)cs2)cc1` has an MIC of > 64 µg/mL (MC2155).
The MIC of `NC[C@@H]1O[C@H](O[C@H]2[C@@H](O)[C@H](O[C@@H]3[C@@H](O)[C@H](N)C[C@H](N)[C@H]3O[C@H]3O[C@H](CO)[C@@H](O)[C@H](O)[C@H]3N)O[C@@H]2CO)[C@H](N)[C@@H](O)[C@@H]1O` is reported as 1 µg/mL (broth dilution; 72 h).
`CO[C@H]1/C=C/O[C@@]2(C)Oc3c(C)c(O)c4c(O)c(c(/C=N/N5CCN(C)CC5)c(O)c4c3C2=O)NC(=O)/C(C)=C\C=C\[C@H](C)[C@H](O)[C@@H](C)[C@@H](O)[C@@H](C)[C@H](OC(C)=O)[C@@H]1C` has an MIC of 8 µg/mL (broth dilution; ATCC700084 MC^2155).
With `CC[C@@H](CO)NCCN[C@@H](CC)CO` the MIC was 0.78 µg/mL (resazurin; MC^2155; 24 h).
`Cc1ccc(Nc2nc(-c3cc(C(=O)Nc4ccccc4)no3)cs2)cc1` gave an MIC of > 64 µg/mL (MC2155).
For `Cc1ccc(-c2c[nH]c(N)n2)cc1`, the MIC was 100 µM (ATCC700084 MC^2155; 48 h).
For `CCCCCCCCCCC[C@@H](C[C@@H]1OC(=O)[C@H]1CCCCCC)OC(=O)[C@H](CC(C)C)NC=O`, the MIC was 48 µg/mL (resazurin; MC^2155).
With `COc1ccc(-c2c[nH]c(N)n2)cc1` the MIC was 200 µM (ATCC700084 MC^2155; 48 h).
`NCC[C@H](O)C(=O)N[C@@H]1C[C@H](N)[C@@H](O[C@H]2O[C@H](CN)[C@@H](O)[C@H](O)[C@H]2O)[C@H](O)[C@H]1O[C@H]1O[C@H](CO)[C@@H](O)[C@H](N)[C@H]1O` gave an MIC of ≤ 0.5 µg/mL (broth dilution; MC2155).
`NNC(=O)c1ccncc1` gave an MIC of 32 µg/mL (broth dilution; ATCC700084 MC^2155).
The MIC of `O=C(Nc1ccccc1)c1cc(-c2csc(Nc3ccc(Cl)cc3)n2)on1` is reported as > 64 µg/mL (MC2155).
With `CCCCCCc1ccc(-c2nc(N)[nH]c2C(F)(F)F)cc1` the MIC was > 200 µM (broth dilution; ATCC700084 MC^2155).
With `CO[C@H]1/C=C/O[C@@]2(C)Oc3c(C)c(O)c4c(O)c(c(/C=N/N5CCN(C)CC5)c(O)c4c3C2=O)NC(=O)/C(C)=C\C=C\[C@H](C)[C@H](O)[C@@H](C)[C@@H](O)[C@@H](C)[C@H](OC(C)=O)[C@@H]1C` the MIC was 0.8 µg/mL (resazurin; MC^2155; 24 h).
